Structures are written as SMILES. Active and inactive are the calls of the source. The calls are words filed in the database; no cut-off is given here.

Data set [1] concerns SH-SY5Y. Put plainly: Cytotoxicity against human SH-SY5Y cells assessed as toxicity at 30 uM incubated for 24 hrs by CCK-8 assay. It counts as cell-based. Summed up:
(§1)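 SH-SY5Y cells were seeded at 2 × 10⁴ per well and grown 12 h at 37 °C. They were then treated with compound (1–30 μM) under normoxic, normal-glucose conditions for 24 h. CCK-8 (10%) was added for 2 h at 37 °C and OD450 read. Viability was taken relative to untreated control after blank subtraction, with three replicate wells.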

The target of data set [2] is T1, Transient receptor potential cation channel subfamily M member 8 (Homo sapiens, UniProt Q7Z2W7). Description: Inhibition of human TRPM8 expressed in HEK293T cells assessed as blocked of menthol-activated current at 10 uM by whole cell patch clamp electrophysiology relative to control. It counts as cell-based. The method, boiled down:
(§2)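 Whole-cell patch clamp was run at room temperature on HEK293T cells transiently cotransfected with human TRPM8 plus GFP, 24–48 h before recording. ECS was 145 NaCl, 5.6 KCl, 2 MgCl₂, 1.2 CaCl₂, 10 HEPES, pH 7.2. Current was activated with 1 mM menthol, and compound was perfused at least 60 s after it stabilized. Inhibition was calculated relative to stable agonist current minus residual current; n = 3–6.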
Target sequence in this assay (Q7Z2W7 whole entry, looked up, the tested form may be a part): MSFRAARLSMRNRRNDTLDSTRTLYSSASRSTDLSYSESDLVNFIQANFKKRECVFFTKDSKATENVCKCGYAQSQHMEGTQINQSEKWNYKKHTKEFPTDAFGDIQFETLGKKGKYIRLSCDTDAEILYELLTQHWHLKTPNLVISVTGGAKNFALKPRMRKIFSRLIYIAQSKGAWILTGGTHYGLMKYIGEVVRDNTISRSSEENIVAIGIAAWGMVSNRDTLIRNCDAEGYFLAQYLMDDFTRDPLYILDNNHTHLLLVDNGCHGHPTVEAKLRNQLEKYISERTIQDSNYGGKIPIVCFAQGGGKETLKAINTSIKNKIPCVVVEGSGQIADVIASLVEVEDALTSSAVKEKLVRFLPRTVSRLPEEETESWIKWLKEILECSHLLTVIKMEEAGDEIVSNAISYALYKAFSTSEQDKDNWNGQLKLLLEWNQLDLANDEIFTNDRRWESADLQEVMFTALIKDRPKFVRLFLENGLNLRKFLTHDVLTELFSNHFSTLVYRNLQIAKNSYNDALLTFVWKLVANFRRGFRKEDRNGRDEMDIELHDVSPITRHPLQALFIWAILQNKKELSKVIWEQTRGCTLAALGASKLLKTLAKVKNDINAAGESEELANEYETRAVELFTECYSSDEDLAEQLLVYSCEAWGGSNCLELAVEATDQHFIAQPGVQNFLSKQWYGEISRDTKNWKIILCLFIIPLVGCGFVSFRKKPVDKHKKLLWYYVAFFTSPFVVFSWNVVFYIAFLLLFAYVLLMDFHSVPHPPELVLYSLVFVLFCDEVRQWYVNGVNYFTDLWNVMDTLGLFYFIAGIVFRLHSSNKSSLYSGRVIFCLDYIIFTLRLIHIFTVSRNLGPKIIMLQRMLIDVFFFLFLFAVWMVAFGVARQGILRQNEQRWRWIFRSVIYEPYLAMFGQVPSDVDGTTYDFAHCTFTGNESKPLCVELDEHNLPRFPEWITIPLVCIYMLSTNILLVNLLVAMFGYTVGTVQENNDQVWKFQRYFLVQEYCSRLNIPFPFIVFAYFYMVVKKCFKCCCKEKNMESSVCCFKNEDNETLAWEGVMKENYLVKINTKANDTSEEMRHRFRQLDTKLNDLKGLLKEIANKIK

Data set [3] concerns the target T1, Transient receptor potential cation channel subfamily M member 8. Description: Inhibition of human TRPM8 expressed in HEK293T cells assessed as blocked of menthol-activated current at 3 uM by whole cell patch clamp electrophysiology relative to control. It counts as cell-based. The method, boiled down: as §2
Target sequence in this assay (Q7Z2W7 whole entry, looked up, the tested form may be a part): as above
The target of data set [4] is T2, Phospholipase A2 (Homo sapiens, UniProt P04054). Description: Inhibition of PLA2 (unknown origin) using soybean phosphatidylcholine as substrate at 10 uM preincubated for 30 mins followed incubated for 60 mins after substrate addition by microplate reader relative to control. Summed up: (§3)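 PLA2 (4 μg/L in PBS) was preincubated 30 min at 37 °C with inhibitor in 125 mM Tris. Substrate was then added for 60 min: soybean phosphatidylcholine with Tris, CaCl₂, sodium deoxycholate and 0.5% Triton X-100. Liberated free fatty acids were quantified colorimetrically at OD550. Results are % inhibition versus enzyme without inhibitor, n = 3.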
Target sequence in this assay (P04054 23-148 limits assumed): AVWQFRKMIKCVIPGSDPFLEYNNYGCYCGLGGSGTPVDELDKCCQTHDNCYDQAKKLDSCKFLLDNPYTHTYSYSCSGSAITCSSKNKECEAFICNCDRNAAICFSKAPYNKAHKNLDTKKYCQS

Data set [5] concerns the target T2, Phospholipase A2. Put plainly: Inhibition of PLA2 (unknown origin) using soybean phosphatidylcholine as substrate preincubated for 30 mins followed incubated for 60 mins after substrate addition by microplate reader relative to control. The method, boiled down: as §3
Target sequence in this assay (P04054 whole entry): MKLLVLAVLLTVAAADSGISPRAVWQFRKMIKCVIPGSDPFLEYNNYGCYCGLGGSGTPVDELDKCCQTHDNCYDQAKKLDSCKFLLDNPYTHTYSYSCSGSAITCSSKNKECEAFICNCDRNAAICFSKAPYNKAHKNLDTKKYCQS
Data set [6] has as its target T2, Phospholipase A2. Put plainly: Inhibition of PLA2 (unknown origin) using soybean phosphatidylcholine as substrate at 3 uM preincubated for 30 mins followed incubated for 60 mins after substrate addition by microplate reader relative to control. The method, boiled down:
as §3
Target sequence in this assay (P04054 23-148 limits assumed): as the sequence (P04054 23-148 limits assumed) above

For data set [7], the target named is T3, Transient receptor potential cation channel subfamily M member 2 (Homo sapiens, UniProt O94759). Description: Inhibition of human TRPM2 expressed in HEK293T cells assessed as suppression of H2O2-induced calcium flux at 1 uM measured after 30 mins by Fluo-3/AM assay. The data set is classed as cell-based.
Data set [8] addresses T3, Transient receptor potential cation channel subfamily M member 2. Put plainly: Inhibition of human TRPM2 expressed in HEK293T cells assessed as blocked of ADPR-activated current by whole cell patch clamp electrophysiology. The data set is classed as cell-based.
For data set [9], the system named is SH-SY5Y. Put plainly: Neuroprotective activity against oxygen glucose deprivation/reperfusion-induced cell death in human SH-SY5Y cells assessed as cell viability at 3 uM […] by CCK8 assay relative to control. The data set is classed as functional.
Data set [10] has as its system SH-SY5Y. Description: Cytotoxicity against human SH-SY5Y cells assessed as cell viability under normoxic/normal sugar condition at 10 to 30 uM by CCK-8 assay. It counts as cell-based. Particulars: dose 10-30 µM. The method, boiled down: as §1
In data set [11] the test system is Mus musculus. Put plainly: Neuroprotective activity in mouse model of transient middle cerebral artery occlusion-induced cerebral ischemia-reperfusion injury assessed as reduction in infarct volume at 3 mg/kg, iv treated for 3 hrs after onset of reperfusion by TTC staining based assay (reference value: 57.6 +/- 4.9%). It counts as functional. Also on record: scale not given: the % may be the effect or the level left.

Data set [12] relates to Mus musculus. Description: Neuroprotective activity in mouse model of transient middle cerebral artery occlusion-induced cerebral ischemia-reperfusion injury assessed as reduction in infarct volume at 1 mg/kg, iv treated for 3 hrs after onset of reperfusion by TTC staining based assay (reference value: 52 +/- 1.7%). It counts as functional. More on the design: scale not given: the % may be the effect or the level left.

The test system of data set [13] is Mus musculus. Description: Neuroprotective activity in mouse model of transient middle cerebral artery occlusion-induced cerebral ischemia-reperfusion injury assessed as reduction in infarct volume at 0.3 mg/kg, iv treated for 3 hrs after onset of reperfusion by TTC staining based assay (reference value: 52 +/- 1.7%). The data set is classed as functional. More on the design: scale not given: the % may be the effect or the level left.

In data set [14] the test system is Mus musculus. Put plainly: Neuroprotective activity in mouse model of transient middle cerebral artery occlusion-induced cerebral ischemia-reperfusion injury assessed as reduction neurological score at 3 mg/kg, iv treated for 3 hrs after onset of reperfusion by TTC staining based assay (reference value: 2.4 +/- 0.5). The data set is classed as functional.
The subject of data set [15] is Mus musculus. Put plainly: Neuroprotective activity in mouse model of transient middle cerebral artery occlusion-induced cerebral ischemia-reperfusion injury assessed as reduction neurological score at 1 mg/kg, iv treated for 3 hrs after onset of reperfusion by TTC staining based assay relative to control. The data set is classed as functional, organism-based.
Data set [16] has as its system Mus musculus. Description: Neuroprotective activity in mouse model of transient middle cerebral artery occlusion-induced cerebral ischemia-reperfusion injury assessed as reduction neurological score at 0.3 mg/kg, iv treated for 3 hrs after onset of reperfusion by TTC staining based assay relative to control. The data set is classed as functional, organism-based.
For data set [17], the target named is T1, Transient receptor potential cation channel subfamily M member 8. Put plainly: Inhibition of human TRPM8 expressed in HEK293T cells assessed as blocked of menthol-activated current by whole cell patch clamp electrophysiology relative to control. The data set is classed as cell-based. Summed up: as §2
Target sequence in this assay (Q7Z2W7 whole entry, the tested form may be a part): as the sequence (Q7Z2W7 whole entry, looked up, the tested form may be a part) above

T3 sequence (O94759 whole entry): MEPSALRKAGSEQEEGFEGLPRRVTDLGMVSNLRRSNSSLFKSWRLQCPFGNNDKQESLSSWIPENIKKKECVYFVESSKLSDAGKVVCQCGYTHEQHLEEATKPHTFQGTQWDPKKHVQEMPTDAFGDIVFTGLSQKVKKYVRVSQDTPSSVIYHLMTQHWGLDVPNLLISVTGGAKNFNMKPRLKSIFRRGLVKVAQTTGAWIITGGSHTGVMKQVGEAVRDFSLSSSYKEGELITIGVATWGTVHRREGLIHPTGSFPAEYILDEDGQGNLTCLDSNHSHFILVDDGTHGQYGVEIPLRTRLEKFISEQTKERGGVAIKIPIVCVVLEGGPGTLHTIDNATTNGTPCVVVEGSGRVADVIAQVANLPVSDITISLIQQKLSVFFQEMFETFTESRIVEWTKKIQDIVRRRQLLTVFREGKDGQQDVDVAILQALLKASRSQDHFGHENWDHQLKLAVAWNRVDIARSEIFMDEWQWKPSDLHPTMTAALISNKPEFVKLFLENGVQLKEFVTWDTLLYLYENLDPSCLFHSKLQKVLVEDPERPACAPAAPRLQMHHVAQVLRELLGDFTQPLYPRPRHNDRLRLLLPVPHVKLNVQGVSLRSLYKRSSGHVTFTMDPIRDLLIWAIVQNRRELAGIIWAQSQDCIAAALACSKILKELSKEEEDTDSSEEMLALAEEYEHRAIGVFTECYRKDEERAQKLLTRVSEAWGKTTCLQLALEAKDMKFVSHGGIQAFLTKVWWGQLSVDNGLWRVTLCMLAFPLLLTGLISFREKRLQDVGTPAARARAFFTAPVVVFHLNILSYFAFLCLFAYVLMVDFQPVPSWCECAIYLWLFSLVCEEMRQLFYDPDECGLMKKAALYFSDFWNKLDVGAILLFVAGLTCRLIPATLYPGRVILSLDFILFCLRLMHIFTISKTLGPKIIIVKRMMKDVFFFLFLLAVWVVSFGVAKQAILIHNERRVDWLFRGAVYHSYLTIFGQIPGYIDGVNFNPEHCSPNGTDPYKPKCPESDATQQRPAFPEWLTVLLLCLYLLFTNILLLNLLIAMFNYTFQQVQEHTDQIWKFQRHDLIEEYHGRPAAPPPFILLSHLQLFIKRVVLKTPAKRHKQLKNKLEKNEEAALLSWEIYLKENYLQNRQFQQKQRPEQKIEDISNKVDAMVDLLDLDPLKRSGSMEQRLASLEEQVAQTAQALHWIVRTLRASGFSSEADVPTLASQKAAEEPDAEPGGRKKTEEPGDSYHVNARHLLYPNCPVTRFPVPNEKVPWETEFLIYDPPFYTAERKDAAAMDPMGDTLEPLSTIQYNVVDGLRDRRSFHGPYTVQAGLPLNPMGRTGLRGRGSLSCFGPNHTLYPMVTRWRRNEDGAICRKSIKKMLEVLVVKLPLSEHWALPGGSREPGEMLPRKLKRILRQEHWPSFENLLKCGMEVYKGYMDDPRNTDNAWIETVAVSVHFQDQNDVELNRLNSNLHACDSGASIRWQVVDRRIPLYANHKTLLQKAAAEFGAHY

With `CCCCCc1ccc(/C=C/C(=O)Nc2ccccc2C(=O)O)cc1`, in [1], the Activity was < 10%. Also, the inhibition in data set [2] was 62.2%; in data set [3], 39.3%; in data set [4] it was 40.4%; in data set [6] it was 23.4%; in data set [7], > 45%. In [5], the IC50 is 22 µM.

Consider `O=C(/C=C/c1ccc(-c2cccc([N+](=O)[O-])c2)cc1)Nc1ccccc1C(=O)O`, for which, in data set [8], the IC50 worked out at 398 nM. Further, the figures for the Activity in [1] and in data set [10] were < 10% and “Non-Toxic”, respectively. Also, the results for the inhibition in [2], in data set [4] and in [7] were 14.6%, 24.6% and > 45%, respectively. For the same compound, the outcome in data set [9] was Active.

Take `CCCCCc1ccc(/C=C/C(=O)Nc2cc(C)ccc2C(=O)O)cc1`: the IC50 in data set [8] was found to be 467 nM. The Activity is given as < 10% in [1] and “Non-Toxic” in data set [10]. Moreover, the figures for the inhibition in [2] and in data set [7] were 88.1% and > 45%, respectively. The inhibition result in [4] is “inactive”. The outcome in data set [9] was Active.

In the case of `CC1=NN(c2ccccc2)C(=O)C1` [EDARAVONE], in data set [9] (read-out: Activity), the viability at 3 µM was 81.2%. Moreover, the Activity entry was “Non-Toxic” in data set [10]; 39% in data set [11]; 43.9% in data set [12]; 46.2% in data set [13]; 1.6 in data set [14]. The result in [15] and in [16] was inactive.

For the compound `COc1cccc(NC(=O)/C=C/c2ccc(Cl)cc2)c1`, the IC50 in data set [17] was > 10 µM.

With `O=C(/C=C/c1ccc(-c2ccccc2)cc1)Nc1ccc(Br)cc1C(=O)O`, the IC50 in data set [8] came out at 410 nM. Also, the Activity in [1] was < 10%. The inhibition in data set [2] is 93.3%; in data set [7], > 45%. The inhibition result in [4] is “inactive”. Further, in data set [9], the outcome was Active.

Consider `CCCCCc1ccc(/C=C/C(=O)Nc2ccc(C)cc2C(=O)O)cc1`, for which, in data set [8], the IC50 came to 987 nM. In addition, the Activity in [1] is recorded as < 10%. Moreover, the inhibition is 85.6% in data set [2] and > 45% in [7]. In addition, the inhibition entry in [4] was “inactive”. Moreover, in [9], the outcome was Active.

(Values after ChEMBL document CHEMBL4834416, “The Discovery of Novel ACA Derivatives as Specific TRPM2 Inhibitors that Reduce Ischemic Injury Both In Vitro and In Vivo” (J Med Chem, 2021).)
